Measurements gathered from unrelated publications.
Each line is one published result; the experiments were not run side by side.
Organism: Pseudomonas aeruginosa
Effect on: microbial growth

Compound | method | strain | setting | MIC
CCCCCCC#Cc1cncc(-c2nnc(SCc3ccc([N+](=O)[O-])o3)n2CCCN)c1 | broth dilution | DSM1128 | – | > 64 µg/mL
C[C@@H](O)[C@H]1C(=O)N2C(C(=O)O)=C(SCCN=CN)C[C@H]12 | broth dilution | ATCC27853 | – | 4 µg/mL
CCCCCCCCN=c1ccn(CCCCCCCCCCn2ccc(=NCCCCCCCC)cc2)cc1 | – | PAO1 | – | 2 µM
C[C@@H](O)[C@H]1C(=O)N2C(C(=O)O)=C(S[C@@H]3CN[C@H](C(=O)N(C)C)C3)[C@H](C)[C@H]12 | broth dilution | ATCC27853 | – | 0.25 µg/mL
COc1ccc2ccc(O)c(/C=N/[C@H]3CCCC[C@H]3/N=C/c3ccc(-c4ccccc4)cc3O)c2c1 | broth dilution | – | clinical isolate | > 40 µM
Cc1ccc2[nH]nc(-c3nnc(Nc4ccc(O)cc4)s3)c2c1 | – | ATCC27853 | – | 63.9 µg/mL
COc1ccc2ccc(O)c(/C=N/[C@H]3CCCC[C@H]3/N=C/c3ccc(OCCN4CCCCC4)cc3O)c2c1 | broth dilution | – | – | > 40 µM
[H]/N=C(/N)N[C@H]1[C@H](O)[C@@H](O)[C@H](O[C@@H]2O[C@@H](C)[C@](O)(C=O)[C@H]2O[C@@H]2O[C@@H](CO)[C@H](O)[C@@H](O)[C@@H]2NC)[C@@H](N/C(N)=N\[H])[C@@H]1O | broth dilution | ATCC27 ATCC27853 | – | 20 µg/mL
Cc1ccc2[nH]nc(-c3nnc(Nc4ccc(C)c(C)c4)s3)c2c1 | – | ATCC27853 | – | 108 µg/mL
CO/N=C(\C(=O)N[C@@H]1C(=O)N2C(C(=O)O)=CCS[C@H]12)c1csc(N)n1 | broth dilution | ATCC27853 | – | 16 µg/mL
CCCCCCC#Cc1cncc(-c2nnc(SCc3cc([N+](=O)[O-])cc([N+](=O)[O-])c3)n2CCCN)c1 | broth dilution | DSM1128 | – | > 64 µg/mL
Cc1ccc2[nH]nc(-c3nnc(Nc4ccc(Cl)cc4)s3)c2c1 | – | ATCC27853 | – | 119 µg/mL
C[C@@H](O)[C@H]1C(=O)N2C(C(=O)O)=C(S[C@@H]3CN[C@H](C(=O)N(C)C)C3)[C@H](C)[C@H]12 | – | ATCC27853 | drug-resistant strain | 0.25 µg/mL
CC1(C)S[C@@H]2[C@H](NC(=O)[C@H](N)c3ccccc3)C(=O)N2[C@H]1C(=O)O | broth dilution | ATCC27853 | – | 64 µg/mL
Cc1cc(O)cc(Nc2nnc(-c3n[nH]c4ccc(C)cc34)s2)c1 | – | ATCC27853 | – | 147 µg/mL
CNC(C)C1CCC(N)C(OC2C(N)CC(N)C(OC3OCC(C)(O)C(NC)C3O)C2O)O1 (stereo not shown) | broth dilution | – | – | 2 µg/mL
CNC(C)C1CCC(N)C(OC2C(N)CC(N)C(OC3OCC(C)(O)C(NC)C3O)C2O)O1 (stereo not shown) | broth dilution | ATCC27853 | – | 2 µg/mL
Cc1ccc2[nH]nc(-c3nnc(Nc4ccc(Cl)c(Br)c4)s3)c2c1 | – | ATCC27853 | – | 254 µg/mL
COc1ccc2ccc(O)c(/C=N/[C@H]3CCCC[C@H]3/N=C/c3c(O)cccc3F)c2c1 | broth dilution | – | clinical isolate | > 40 µM
CCCCCCC#Cc1cncc(-c2nnc(SCc3ccc([N+](=O)[O-])cc3)n2CCCN)c1 | broth dilution | DSM1128 | – | > 64 µg/mL
[H]/N=C(\N/C(=N/[H])NCCCCCCNC(=N)NC(=N)Nc1ccc(Cl)cc1)Nc1ccc(Cl)cc1 | – | PAO1 | – | 8 µM
Cc1ccc2[nH]nc(-c3nnc(Nc4ccc(C(F)(F)F)cc4)s3)c2c1 | – | ATCC27853 | – | 126 µg/mL
